From ChEMBL document CHEMBL3826885, “Similarities and differences in affinity and binding modes of tricyclic pyrimido- and pyrazinoxanthines at human and rat adenosine receptors” (Bioorg Med Chem, 2016)
≈ marks a conversion by molar mass, not a printed value.

Experiments:
[1] = target: Adenosine receptor A2a (Rattus norvegicus) (UniProt P30543); test: Displacement of [3H]MSX2 from Adenosine receptor A2a in rat brain striatal membranes at 1 uM; type: cell membranes; conditions: Membrane
Method in brief: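 Native rat receptors: A1 in brain cortical membranes with [3H]CCPA, A2A in brain striatal membranes, from frozen unstripped rat brains. Compounds were first screened at a single high concentration in three independent experiments. Active compounds then had full inhibition curves over at least 3 orders of magnitude of concentration.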

[2] = target: T1, Adenosine receptor A2b (Rattus norvegicus) (UniProt P29276); test: Displacement of [3H]PSB-603 from recombinant rat adenosine receptor A2b expressed in CHO cell membranes at 1 uM
T1 sequence (whole entry): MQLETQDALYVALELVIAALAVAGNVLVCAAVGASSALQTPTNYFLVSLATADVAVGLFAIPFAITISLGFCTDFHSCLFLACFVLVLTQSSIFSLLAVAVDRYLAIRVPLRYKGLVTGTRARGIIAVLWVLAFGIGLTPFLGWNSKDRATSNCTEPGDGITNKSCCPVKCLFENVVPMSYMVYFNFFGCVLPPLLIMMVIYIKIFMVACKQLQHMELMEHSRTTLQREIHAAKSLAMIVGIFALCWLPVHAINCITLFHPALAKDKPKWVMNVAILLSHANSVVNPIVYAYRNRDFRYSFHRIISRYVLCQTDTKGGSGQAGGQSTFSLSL
Method in brief: (§1)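 Membranes came from CHO cells expressing recombinant receptors (human A1, A2A, A2B, A3; rat A2B, A3). Radioligands were [3H]CCPA for A1 and [3H]PSB-11 or [3H]NECA for A3. A single high concentration was screened first, in three experiments for A1/A2A and two for A2B/A3. Full inhibition curves spanning at least 3 log units were run for potent compounds.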

[3] = target: T2, Adenosine receptor A1 (Homo sapiens) (UniProt P30542); test: Displacement of [3H]CCPA from recombinant human adenosine receptor A1 expressed in CHO cell membranes at 1 uM; method in brief: as §1
T2 sequence (whole entry): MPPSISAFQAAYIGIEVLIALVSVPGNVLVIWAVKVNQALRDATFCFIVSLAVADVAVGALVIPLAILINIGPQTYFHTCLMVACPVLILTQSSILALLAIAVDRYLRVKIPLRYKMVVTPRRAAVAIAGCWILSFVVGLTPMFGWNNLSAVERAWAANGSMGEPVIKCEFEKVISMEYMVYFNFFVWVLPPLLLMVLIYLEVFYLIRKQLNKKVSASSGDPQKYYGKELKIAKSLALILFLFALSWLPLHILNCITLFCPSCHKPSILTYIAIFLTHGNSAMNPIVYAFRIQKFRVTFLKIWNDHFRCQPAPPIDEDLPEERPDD

Adenosine receptor A2a [4] = target: T3, Adenosine receptor A2a (Homo sapiens, UniProt P29274); test: Displacement of [3H]MSX2 from recombinant human adenosine receptor A2a expressed in CHO cell membranes at 1 uM; method in brief: as §1
Adenosine receptor A2b = target: T4, Adenosine receptor A2b (Homo sapiens, UniProt P29275); test: Displacement of [3H]PSB-603 from recombinant human adenosine receptor A2b expressed in CHO cell membranes
T4 sequence (P29275 whole entry): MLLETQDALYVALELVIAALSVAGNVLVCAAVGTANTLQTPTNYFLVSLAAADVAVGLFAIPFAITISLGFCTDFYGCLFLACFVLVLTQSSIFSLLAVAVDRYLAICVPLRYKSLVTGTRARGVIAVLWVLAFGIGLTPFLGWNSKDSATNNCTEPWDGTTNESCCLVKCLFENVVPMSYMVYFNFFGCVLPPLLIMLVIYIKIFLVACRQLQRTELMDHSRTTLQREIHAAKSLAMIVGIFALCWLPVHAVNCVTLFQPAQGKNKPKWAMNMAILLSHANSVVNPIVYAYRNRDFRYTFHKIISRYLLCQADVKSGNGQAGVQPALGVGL
Method in brief: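 Membranes came from CHO cells expressing recombinant receptors (human A1, A2A, A2B, A3; rat A2B, A3). Radioligands were [3H]CCPA for A1 and [3H]PSB-11 or [3H]NECA for A3. A single high concentration was screened first, in three experiments for A1/A2A and two for A2B/A3.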

[5] = target: T5, Adenosine receptor A3 (Homo sapiens) (UniProt P0DMS8); test: Displacement of [3H]PSB11 from recombinant human adenosine receptor A3 expressed in CHO cell membranes at 1 uM; method in brief: as §1
T5 sequence (whole entry): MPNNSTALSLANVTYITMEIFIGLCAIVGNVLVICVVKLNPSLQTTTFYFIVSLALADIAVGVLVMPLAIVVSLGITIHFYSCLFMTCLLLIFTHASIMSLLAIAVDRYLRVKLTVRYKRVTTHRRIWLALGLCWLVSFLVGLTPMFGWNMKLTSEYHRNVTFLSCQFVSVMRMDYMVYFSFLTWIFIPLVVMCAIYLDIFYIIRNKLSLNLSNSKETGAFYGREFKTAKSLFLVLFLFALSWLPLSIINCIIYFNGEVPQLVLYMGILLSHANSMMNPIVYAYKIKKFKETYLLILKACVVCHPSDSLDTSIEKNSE

Adenosine receptor A2a [6] = target: T3, Adenosine receptor A2a; test: Antagonist activity at human adenosine receptor A2a expressed in CHO cell membranes assessed as inhibition of NECA-induced cAMP accumulation incubated for 15 mins in presence of [3H]cAMP by liquid scintillation counting; type: functional
Method in brief: (§2)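 Stably transfected CHO cells (human A2A or A2B) grown in DMEM-F12 with 10% FCS at 37 °C, 5% CO2. The cells were seeded at 200,000/well, washed after 24 h and held 2 h in HBSS (pH 7.3) with 1 U/ml adenosine deaminase. Ro20-1724 was added to 40 µM final for 15 min, then NECA dilutions ± one fixed test concentration in 2.5% DMSO, in duplicate.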

[7] = Solubility of compound in water at 20 degC by UV-spectroscopic analysis; type: physicochemical
Method in brief: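 Suspensions were boiled 5 min, left overnight at 20 °C, and filtered. Filtrates were diluted 10-80-fold in MeOH and read by UV in MeOH/H2O (90% v/v). Concentration came from standard curves of seven concentrations from 10^-3 to 10^-1 mg/mL, using linear regression of two neighbouring points and multiplying by the dilution.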

[8] = target: T6, Adenosine receptor A2b (Homo sapiens) (UniProt P29275); test: Antagonist activity at human adenosine receptor A2b expressed in CHO cell membranes assessed as inhibition of NECA-induced cAMP accumulation incubated for 15 mins in presence of [3H]cAMP by liquid scintillation counting; type: functional; method in brief: as §2
T6 sequence (whole entry): T4 sequence (P29275 whole entry)

CHO [9] = test: Selectivity ratio of Ki for recombinant human adenosine receptor A1 expressed in CHO cell membranes to Ki for adenosine receptor A1 in rat brain cortical membranes; type: cell-based
CHO [10] = test: Selectivity ratio of Ki for recombinant rat adenosine receptor A2b expressed in CHO cell membranes to Ki for recombinant human adenosine receptor A2b expressed in CHO cell membranes; type: cell-based
CHO [11] = test: Selectivity ratio of Ki for recombinant rat adenosine receptor A3 expressed in CHO cell membranes to Ki for recombinant human adenosine receptor A3 expressed in CHO cell membranes; type: cell-based

T3 sequence (P29274 whole entry): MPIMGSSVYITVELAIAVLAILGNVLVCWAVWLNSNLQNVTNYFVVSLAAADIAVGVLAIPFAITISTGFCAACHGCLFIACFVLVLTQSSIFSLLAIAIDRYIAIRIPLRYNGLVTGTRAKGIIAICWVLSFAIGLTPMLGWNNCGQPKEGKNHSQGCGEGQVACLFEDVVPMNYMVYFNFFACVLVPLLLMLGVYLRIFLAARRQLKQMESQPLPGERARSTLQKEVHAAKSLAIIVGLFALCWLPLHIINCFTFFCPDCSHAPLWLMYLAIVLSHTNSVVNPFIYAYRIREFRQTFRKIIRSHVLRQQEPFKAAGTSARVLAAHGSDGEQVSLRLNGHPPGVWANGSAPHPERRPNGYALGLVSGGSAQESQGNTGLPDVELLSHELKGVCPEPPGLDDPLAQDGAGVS
Chain of Adenosine receptor A2a (Rattus norvegicus) (P30543 whole entry): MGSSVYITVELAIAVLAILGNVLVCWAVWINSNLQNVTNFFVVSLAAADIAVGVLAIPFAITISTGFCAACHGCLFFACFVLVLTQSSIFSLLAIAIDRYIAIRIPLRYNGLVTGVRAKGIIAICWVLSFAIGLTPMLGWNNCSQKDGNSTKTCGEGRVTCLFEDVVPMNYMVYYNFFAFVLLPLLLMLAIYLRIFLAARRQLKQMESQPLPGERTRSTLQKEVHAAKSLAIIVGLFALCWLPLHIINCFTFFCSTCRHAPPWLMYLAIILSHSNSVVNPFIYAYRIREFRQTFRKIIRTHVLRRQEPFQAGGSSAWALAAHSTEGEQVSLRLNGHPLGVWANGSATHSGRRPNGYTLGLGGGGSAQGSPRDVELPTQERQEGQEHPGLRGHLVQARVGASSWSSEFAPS

SMILES | inhibition [1] [%] | inhibition [2] [%] | inhibition [3] [%] | inhibition (Adenosine receptor A2a [4]) [%] | Ki (Adenosine receptor A2b) [nM] | inhibition [5] [%] | Kb (Adenosine receptor A2a [6]) [nM] | solubility [7] [µg/mL] | Kb [8] [nM] | Ratio Ki (CHO [9]) | Ratio Ki (CHO [10]) | Ratio Ki (CHO [11])
CCN(CC)CCOc1ccc(CCN2CCCn3c2nc2c3c(=O)n(C)c(=O)n2C)cc1 | 53 | -2 | 1 | 57 | > 1000 | -3 | 839 | 709 (≈ 1560 µM) |  |  |  | 
CCCCn1c(=O)c2c(nc3n2CCCN3CCc2ccc(OCCN(CC)CC)cc2)n(CCCC)c1=O | 64 | 38 | 27 | 64 | 109 | 75 |  | 974 (≈ 1810 µM) | 547 | 19 | 10 | > 3
